Series [1] concerns MRGPRX1. The settings on record: cited from earlier work.
The test system of series [2] is MRGPRX1. The settings on record: NIH MLPCN; cited from earlier work.
Series [3] has as its target T1, human MRGPRX1 (Homo sapiens, UniProt Q96LB2). In kind it is cell-based. The settings on record: MRGPRX1 PAM potency. A digest of the protocol:
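Stable human MRGPRX1 HEK293 cells seeded at 25,000/well and grown 2 days. Loaded with 2 μM Fluo-4 AM plus 1% Trypan Red in HBSS for 50 min at 37°C, then 10 min at room temperature. Serial HBSS dilutions of test compound added with EC20 BAM8–22; FLIPR read for 2 min as max–min fluorescence. […] Mean ± SEM, ≥3 experiments in quadruplicate.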

Series [4] in a line: Metabolite identification in human liver microsomes. In kind it is in vitro ADME. The following applies: 60 min. (In general: Microsomes from liver hold many membrane-bound enzymes, among them those of drug oxidation.)
Series [5] relates to naïve MRGPRX1 mice. The series can be described thus: Rotarod test in naïve MRGPRX1 mice. In kind it is in vivo. The following applies: 100 mg/kg, po, vs vehicle-treated group and pre-treatment values. (In general: Falling from the rotarod earlier than controls is read as motor impairment.)
The subject of series [6] is humanized MRGPRX1 mice. The series can be described thus: Sciatic nerve chronic constriction injury. In kind it is in vivo. The settings on record: 100 mg/kg, po. A digest of the protocol: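 Humanized MRGPRX1 mice of both sexes (2–3 months, 20–30 g) under 2% isoflurane; left sciatic nerve loosely ligated with three sutures proximal to the branching point. Test compound given at 100 mg/kg po, vehicle as control. Hargreaves heat paw withdrawal latency measured before and after dosing on days 12 and 26 post-CCI (n=4–5/group). Two-way mixed-model ANOVA with Bonferroni; mean + SD.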

Series [7] has as its system humanized MRGPRX1 mice. In kind it is in vivo. The following applies: 100 mg/kg oral, 0–1 hour post-drug.
Series [8] concerns the target T1, human MRGPRX1. The series can be described thus: MRGPRX1 intrinsic agonist activity in the absence of BAM8–22. The following applies: at concentrations up to 100 μM in the absence of BAM8–22. In kind it is cell-based. A digest of the protocol: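 Same stable human MRGPRX1 HEK293 FLIPR format: 25,000 cells/well for 2 days, then 2 μM Fluo-4 AM with 1% Trypan Red in HBSS for 50 min at 37°C and 10 min at room temperature. Serially diluted test compound added in HBSS alone, with HBSS as negative control and BAM8–22 as positive control. Max–min fluorescence recorded over 2 min.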

Series [9] deals with hERG channel (Homo sapiens, UniProt Q12809). The series can be described thus: hERG channel in Eurofins Cerep SafetyScreen 44. The settings on record: at 10 μM. In general terms: hERG is a cardiac potassium channel; its block is linked to QT prolongation.
In series [10] the test system is naïve MRGPRX1 mice. The series can be described thus: Open field test in naïve MRGPRX1 mice. In kind it is in vivo. The following applies: 100 mg/kg, po, compared to pre-drug.
Series [11] concerns panel of 44 selected targets (Eurofins Cerep SafetyScreen 44). The series can be described thus: Off-target panel of 44 selected targets. The settings on record: at 10 μM.
Series [12] in a line: In vivo pharmacokinetics in mice after oral administration. The settings on record: for Kp: male, CD-1, mouse, po, 100 mg/kg, Tissue-to-plasma ratio (by AUC). A digest of the protocol:
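Male CD1 mice (25–30 g, n=3) dosed by oral gavage at 100 mg/kg in 5% dimethylacetamide/10% Cremophor EL/10% Tween80/25% PEG400/50% water. Killed at 0.25–6 h; cardiac blood taken to plasma, spinal cord and brain flash-frozen. Acetonitrile extraction with losartan internal standard, then LC/MS/MS. Calibration 0.01–10 nmol/mL in naïve matrix, 1/x-weighted linear regression.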

Series [13] has as its target T2, MRGPRX2 (Homo sapiens, UniProt Q96LB1).
T2 sequence (Q96LB1 1-330): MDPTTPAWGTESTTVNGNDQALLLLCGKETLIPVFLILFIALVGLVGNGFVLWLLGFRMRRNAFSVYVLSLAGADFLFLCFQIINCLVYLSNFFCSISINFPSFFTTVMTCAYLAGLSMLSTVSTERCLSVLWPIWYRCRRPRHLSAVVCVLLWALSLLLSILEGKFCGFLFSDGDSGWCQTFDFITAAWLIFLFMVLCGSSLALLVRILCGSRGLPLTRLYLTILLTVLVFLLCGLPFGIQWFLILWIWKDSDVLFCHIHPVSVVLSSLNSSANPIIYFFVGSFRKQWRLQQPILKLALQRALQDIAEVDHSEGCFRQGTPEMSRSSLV
Type of series: cell-based.

Setting [14] is: spinal cord, 100 mg/kg po (table).

T1 sequence (Q96LB2 whole entry): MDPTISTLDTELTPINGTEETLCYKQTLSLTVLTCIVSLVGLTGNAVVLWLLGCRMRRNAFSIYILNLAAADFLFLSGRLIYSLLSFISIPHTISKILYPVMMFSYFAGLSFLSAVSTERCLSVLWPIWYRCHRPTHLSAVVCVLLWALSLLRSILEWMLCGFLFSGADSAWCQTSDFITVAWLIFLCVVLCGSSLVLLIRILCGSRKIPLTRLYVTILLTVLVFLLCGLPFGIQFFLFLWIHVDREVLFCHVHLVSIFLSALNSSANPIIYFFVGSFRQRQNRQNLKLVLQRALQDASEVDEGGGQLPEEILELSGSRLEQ
hERG channel, sequence (Q12809 whole entry): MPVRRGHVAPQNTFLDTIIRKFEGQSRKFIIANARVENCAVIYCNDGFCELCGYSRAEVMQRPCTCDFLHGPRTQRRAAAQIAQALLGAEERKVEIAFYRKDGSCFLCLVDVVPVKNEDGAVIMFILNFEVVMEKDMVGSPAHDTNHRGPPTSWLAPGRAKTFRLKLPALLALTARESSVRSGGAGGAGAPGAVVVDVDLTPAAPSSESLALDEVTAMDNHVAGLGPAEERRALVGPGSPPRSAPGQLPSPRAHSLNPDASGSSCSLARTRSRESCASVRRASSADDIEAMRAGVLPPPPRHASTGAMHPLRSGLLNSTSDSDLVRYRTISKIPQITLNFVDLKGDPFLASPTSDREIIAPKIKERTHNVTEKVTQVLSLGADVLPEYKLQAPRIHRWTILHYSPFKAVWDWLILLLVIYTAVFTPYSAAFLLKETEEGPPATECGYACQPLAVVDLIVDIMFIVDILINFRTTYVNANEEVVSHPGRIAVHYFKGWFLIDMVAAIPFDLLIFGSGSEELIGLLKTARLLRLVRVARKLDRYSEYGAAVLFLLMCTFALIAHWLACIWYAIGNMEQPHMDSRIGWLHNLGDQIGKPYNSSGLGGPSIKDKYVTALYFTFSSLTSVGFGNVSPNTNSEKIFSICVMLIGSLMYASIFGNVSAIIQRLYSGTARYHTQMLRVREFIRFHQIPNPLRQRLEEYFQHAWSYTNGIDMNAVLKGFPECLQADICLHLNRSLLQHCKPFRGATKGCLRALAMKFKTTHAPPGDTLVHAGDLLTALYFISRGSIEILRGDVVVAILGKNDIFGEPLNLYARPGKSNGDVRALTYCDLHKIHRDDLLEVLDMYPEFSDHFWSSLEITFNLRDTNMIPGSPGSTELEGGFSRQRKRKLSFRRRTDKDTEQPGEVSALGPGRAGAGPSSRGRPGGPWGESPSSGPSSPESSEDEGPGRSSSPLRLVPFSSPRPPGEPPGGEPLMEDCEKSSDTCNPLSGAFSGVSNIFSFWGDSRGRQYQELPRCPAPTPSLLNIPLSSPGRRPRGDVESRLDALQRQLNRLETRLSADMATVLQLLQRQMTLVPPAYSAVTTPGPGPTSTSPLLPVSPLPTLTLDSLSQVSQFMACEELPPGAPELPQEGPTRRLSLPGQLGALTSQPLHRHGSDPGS

With `CCOc1ccccc1NC(=O)c1ccccc1NS(=O)(=O)C1CC1` [ML382, 2-[(Cyclopropylsulfonyl)amino]-N-(2-ethoxyphenyl)benzamide], in series [1] (intrathecal injection), the “pain hypersensitivity after injury” value is on record as “inhibit pain hypersensitivity after injury”. Further, the itch side effects result in series [1] (systemic administration) was “did not elicit itch side effects”.

On to `Cc1ccccc1Oc1ncnc2sccc12` [Compound 1b, 4-(o-Tolyloxy)thieno[2,3-d]pyrimidine], for which the “allosteric MRGPRX1 activator activity” value in series [2] was “active allosteric MRGPRX1 activator”.

`Cc1sc2ncnc(Oc3ccccc3)c2c1C` [Compound 1c, 5,6-Dimethyl-4-phenoxythieno[2,3-d]pyrimidine]: the “fold loss in potency compared to 1b” value in series [3] was 4 fold.

Consider `Cc1sc2ncnc(Oc3ccccc3F)c2c1C` [Compound 1f, 4-(2-Fluorophenoxy)-5,6-dimethylthieno[2,3-d]pyrimidine], for which the major metabolite identification result in series [4] is reported as “insertion of an oxygen atom into the parent compound”.

Broadly, the Kp is tissue or fluid exposure divided by exposure in the circulation. Consider `CC(C)(C)c1sc2ncnc(Oc3ccccc3OC(F)(F)F)c2c1-c1ccc(Cl)c(Cl)c1` [Compound 1t, 6-tert-butyl-5-(3,4-dichlorophenyl)-4-(2-(trifluoromethoxy)phenoxy)thieno[2,3-d]pyrimidine], for which the “performance on the rotarod test” value in series [5] is on record as “no difference in performance on the rotarod test”. In addition, the “ipsilateral paw withdrawal latency (PWL) to radiant heat” value in [6] (1 and 2 hours post-drug on day 12 post-injury) was “significantly increased ipsilateral PWLs from pre-drug level”; in [6] (2 hours post-drug on day 26 post-injury) it was “significantly increased ipsilateral PWLs from pre-drug level”. In addition, the “contralateral hind paw PWL” value in series [6] (after drug treatment) is on record as “no significant change of PWLs”. The “itch side effects (spontaneous scratch bouts)” value in [7] is given as “lack of spontaneous scratch bouts”. The overt adverse effects entry in series [7] (compared to vehicle) was “no overt adverse effects”. For the same molecule, the intrinsic agonist activity entry in series [8] is on record as “no intrinsic agonist activity”. Moreover, the “inhibition of hERG channel” value in series [9] is “more than 50%”. The “exploratory performance in the open field test” value in series [10] is reported as “neither compound 1t (100 mg/kg, po) nor vehicle significantly impaired exploratory performance”. Further, the “inhibition of 5 of the 44 targets” value in series [11] is reported as 50−64%. For the same molecule, the “Cmax in the spinal cord relative to the EC50 value” in series [12] (100 mg/kg po) is “more than 40 fold”. In addition, the Cmax in series [12] (brain, 100 mg/kg po) was determined as 0.82 ± 0.05 nmol·h/g; in series [12] (setting [14]), 4.60 ± 0.60 nmol·h/g. The partition ratio (Kp) in [12] (brain/plasma, brain, 100 mg/kg po) was determined as 0.022; in series [12] (spinal cord/plasma, spinal cord, 100 mg/kg po), 0.127. Further, the AUC0-last in series [12] (setting [14]) was determined as 13.79 ± 0.14 nmol·h/g. For the same molecule, the “selectivity for MRGPRX1 over MRGPRX2” value in series [13] is recorded as “at least 50 fold”. Further, the “MRGPRX2 PAM activity” value in series [13] (at 5 μM, in presence of EC20 concentration of C48/80) is on record as “no MRGPRX2 PAM activity”.

The values above are taken from PMC9176367 (Journal of medicinal chemistry, 2022).
